# Results from different studies.
# Compare with care: the assays were run in different laboratories.
# Target: Ephrin type-A receptor 4 (EPHA4, Homo sapiens, UniProt P54764)
Structure (SMILES),test,conditions,remaining binding [%]
O=C(NCCCN1CCOCC1)c1ccc(Nc2ncc(Cl)c(-c3ccc(Cl)s3)n2)cc1,"binding, competition with immobilised ligand",1 µM,89
C[C@@H](c1ccc(-n2cnc3c(N)ncnc32)cc1)N1CCc2nn(C)c(Cc3ccccc3)c2C1=O,"binding, competition with immobilised ligand",0.1 µM,97
CC(=O)c1c(NS(C)(=O)=O)c2cc(-c3ccc(Cl)cc3)c(-c3ccc(Cl)cc3Cl)nc2n(C)c1=O,"cell-free assay, competition with immobilised ligand",1 µM,98
Nc1ncc2c(n1)-c1c([nH]c3ccc(C#CC4CC4)cc13)CCCC2,"binding, competition with immobilised ligand",1 µM,100
C=CC(=O)N1CCC(C(=O)NCC(=O)N2CCN(c3nc(-c4cnc(N)nc4C(F)F)nc(N4CCOCC4)n3)CC2)CC1,"binding, competition with immobilised ligand",1 µM,94
Cc1cnn2ncc(-c3ccnc(N(C)C)n3)c2c1,binding,1 µM,96
O=c1nc(-c2ccccn2)sc2ccccc12,"cell-free assay, competition with immobilised ligand",1 µM,100
O=C(NCCCN1CCOCC1)c1ccc(Nc2nccc(-c3cc4ccccc4s3)n2)cc1,"binding, competition with immobilised ligand",1 µM,82
CC1CCCN1c1nccc(-c2cnn3ncccc23)n1 (stereo not shown),binding,1 µM,97
O=C(c1ccc(Nc2ncc(Cl)c(-c3cc4ccccc4s3)n2)cc1)N1CCC(N2CCCC2)CC1,"binding, competition with immobilised ligand",1 µM,65
N[C@@H]1CCN(c2nccc(-c3cnn4ncccc34)n2)C1,binding,1 µM,97
O=C(NCC1CCOCC1)c1n[nH]cc1NC(=O)c1c(F)cccc1F,"binding, competition with immobilised ligand",1 µM,100
O=C(N1CCS(=O)(=O)CC1)N1C[C@H](c2ccc(OC(F)(F)F)cc2)C[C@H](c2nc(C3CC3)no2)C1,"cell-free assay, competition with immobilised ligand",1 µM,100
CN(C)c1ncc(F)c(-c2cnn3ncccc23)n1,binding,1 µM,100
c1ccc(N2CCN(Cc3nc4ccccc4[nH]3)CC2)nc1,"cell-free assay, competition with immobilised ligand",1 µM,100
CNC(=O)[C@@H]1CC[C@@H](n2c(-c3ccc4cnccc4c3)nc3ccc(C(=O)NCc4cccc(C(N)=O)c4)cc32)C1,"binding, competition with immobilised ligand",1 µM,98
Cc1c(NC(=O)c2cc(C(N)=O)nc3cc(F)ccc23)c(C(F)(F)F)nn1Cc1ccc(C(C)(C)C)cc1,"cell-free assay, competition with immobilised ligand",1 µM,100
C[C@@H]1CCN(c2nccc(-c3cnn4ncccc34)n2)C1,binding,1 µM,100
C[C@@H]1CN(c2cc(-c3n[nH]c4ccc(OC5(C)CC5)cc34)ncn2)C[C@H](C)O1,"cell-free assay, competition with immobilised ligand",0.1 µM,89
COc1ccnn2ncc(-c3ccnc(N(C)C)n3)c12,binding,1 µM,95
CNCc1ccccc1-c1csc([C@@H](C)Nc2nc(C)nc3cc(OC)c(OC)cc23)c1,"cell-free assay, competition with immobilised ligand",1 µM,79
CN(C)c1nccc(-c2cnn3ncccc23)n1,binding,1 µM,99
